The source of these data is ChEMBL document CHEMBL1152160, “Synthesis and bioevaluation of hybrid 4-aminoquinoline triazines as a new class of antimalarial agents” (Bioorg Med Chem Lett, 2008).

Converted amounts (≈) assume the structure as drawn.

Series [1] can be described thus: Selectivity index, ratio of IC50 for african green monkey (Cercopithecus aethiops) Vero cells to IC50 for chloroquine-sensitive Plasmodium falciparum 3D7. The class given is toxicity, cell-based. As to conditions: read-out: Ratio IC50. The procedure, abridged:
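Vero cells at 1 × 10⁴ cells/well were exposed to varying compound concentrations, highest 100 µg/mL, for 72 h. Viability was measured by MTT. Cytotoxic IC50 was taken from non-linear regression of dose–response curves and divided by the 3D7 IC50 to give the index.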

Another series has as its system Plasmodium falciparum. Put plainly: Antimalarial activity after 72hrs against chloroquine-sensitive Plasmodium falciparum 3D7 infected erythrocytes. The format is functional, organism-based. As to conditions: 3D7, 72 h. The procedure, abridged: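 Serial dilutions in screening medium, seven concentrations (top 500 ng/mL, or 100 ng/mL for some compounds), duplicate wells. Added 2.5% haematocrit erythrocytes at 0.5% parasitaemia. Uninfected erythrocytes without drug as negative control, CQ as positive control. After 72 h, SYBR Green I in lysis buffer (20 mM tris pH 7.5, 5 mM EDTA, saponin, Triton X-100), 1 h room temperature, fluorescence read.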

Series [2] relates to Plasmodium yoelii. Put plainly: Antimalarial activity as reduced parasitaemia after 6 days against Plasmodium yoelii N67 infected Swiss mice (Mus musculus) at 50 mg/kg/day intraperitoneal dose. The format is functional, N-67. Also noted: scale not given: the % may be the effect or the level left. The procedure, abridged: (§1)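 Swiss mice (22 ± 2 g), groups of five, inoculated day 0 with P. yoelii N-67-parasitized RBC. Dosed 50 mg/kg/day i.p. once daily, days 0–3, as aqueous suspension with a few drops of Tween 80 in 0.2 mL. Parasitaemia read from thin blood smears on days 4–6. Group mean gave % suppression versus untreated controls. CQ-treated mice as reference.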

The subject of series [3] is Plasmodium yoelii. Put plainly: Antimalarial activity as reduced parasitaemia after 4 days against Plasmodium yoelii N67 infected Swiss mice (Mus musculus) at 50 mg/kg/day intraperitoneal dose. The class given is functional, N-67. Further details: scale not given: the % may be the effect or the level left. Summed up:
as §1

The subject of a further series is Mus musculus. Description: Toxicity to Plasmodium yoelii N-67 infected Swiss mice (Mus musculus) assessed as survival at 50 mg/kg/day, intraperitoneally after 28 days. The class given is organism-based. Also noted: route intraperitoneal. As to conditions: in vivo, ip, 672 h. The procedure, abridged: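 Swiss mice were infected on day 0 with parasitized RBC of CQ-resistant P. yoelii N-67. Groups of five were dosed intraperitoneally at 50 mg/kg/day, once daily on days 0–3. Compounds were given as aqueous suspensions with a few drops of Tween 80. Survival was followed for 28 days. CQ-treated mice served as reference controls.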

With `Cc1ccc(Nc2nc(N3CCOCC3)nc(N3CCN(CCNc4ccnc5cc(Cl)ccc45)CC3)n2)cc1`, the selectivity ratio in series [1] came to 512. The half-inhibitory concentration (IC50) in the series with Plasmodium falciparum stood at 0.0435 µg/mL (≈ 0.0776 µM).
With `Fc1ccc(Nc2nc(N3CCCCC3)nc(N3CCN(CCNc4ccnc5cc(Cl)ccc45)CC3)n2)cc1`, the results for the Activity in the series with Plasmodium yoelii [2] and in the series with Plasmodium yoelii [3] were 96.51% and 99.9%, respectively. For the same molecule, the selectivity ratio in series [1] is 329. In the series on Plasmodium falciparum, this molecule showed a half-maximal inhibitory concentration (IC50) of 0.00715 µg/mL (≈ 0.0127 µM).
Turning to `Clc1ccc2c(NCCN3CCN(c4nc(Nc5ccccc5)nc(N5CCOCC5)n4)CC3)ccnc2c1`, the selectivity ratio in series [1] stood at 470. In the series with Plasmodium falciparum, this molecule showed an IC50 of 0.0213 µg/mL (≈ 0.039 µM).
The matching figures for `Cc1ccc(Nc2nc(N3CCN(CCNc4ccnc5cc(Cl)ccc45)CC3)nc(N3CCN(c4ccccc4)CC3)n2)cc1`: 52.2 and 0.0646 µg/mL (≈ 0.102 µM).
The matching figures for `Cc1ccccc1Nc1nc(NC2CCCCC2)nc(N2CCN(CCNc3ccnc4cc(Cl)ccc34)CC2)n1`: 29 and 0.194 µg/mL (≈ 0.34 µM).
For `Clc1ccc2c(NCCN3CCN(c4nc(N5CCCCC5)nc(N5CCCCC5)n4)CC3)ccnc2c1` the same measures were 53.2 and 0.0444 µg/mL (≈ 0.0828 µM).
In the case of `Clc1ccc2c(NCCN3CCN(c4nc(NC5CCCCC5)nc(N5CCCCC5)n4)CC3)ccnc2c1`, the Activity in the series on Plasmodium yoelii [2] is reported as 99.11%; in the series with Mus musculus it was “Toxic”; in the series with Plasmodium yoelii [3] it was 99.9%. Also, the selectivity ratio in series [1] amounted to 481. It took 0.00443 µg/mL (≈ 0.00805 µM) to reach half-maximal inhibition in the series with Plasmodium falciparum (IC50).
Take `Cc1ccccc1Nc1nc(N2CCOCC2)nc(N2CCN(CCNc3ccnc4cc(Cl)ccc34)CC2)n1`: in series [1], the selectivity ratio was 377. The IC50 with Plasmodium falciparum came to 0.0192 µg/mL (≈ 0.0342 µM).
Consider `Clc1ccc2c(NCCN3CCN(c4nc(Nc5ccccc5)nc(N5CCCCC5)n4)CC3)ccnc2c1`, for which the Activity in the series with Plasmodium yoelii [2] is on record as 55.36%; with Plasmodium yoelii [3] it was 66.67%. The selectivity ratio in series [1] worked out at 117. This molecule displayed an IC50 in the series with Plasmodium falciparum of 0.0178 µg/mL (≈ 0.0328 µM).
Consider `Fc1ccccc1Nc1nc(N2CCCCC2)nc(N2CCN(CCNc3ccnc4cc(Cl)ccc34)CC2)n1`, for which, in series [1], the selectivity ratio is 14.9. Besides, in the series with Plasmodium falciparum, the IC50 was 0.159 µg/mL (≈ 0.283 µM).
The matching figures for `Clc1ccc2c(NCCN3CCN(c4nc(Nc5ccccc5)nc(Nc5ccccc5)n4)CC3)ccnc2c1`: 27.8 and 0.0756 µg/mL (≈ 0.137 µM).
As for `Cc1ccc(Nc2nc(NC3CCCCC3)nc(N3CCN(CCNc4ccnc5cc(Cl)ccc45)CC3)n2)cc1`, in series [1], the selectivity ratio was 115. Moreover, in the series with Plasmodium falciparum, half-maximal inhibition (IC50) required 0.256 µg/mL (≈ 0.447 µM).
For `CCN1CCN(c2nc(Nc3ccccc3)nc(N3CCN(CCNc4ccnc5cc(Cl)ccc45)CC3)n2)CC1` the same measures were 41.8 and 0.038 µg/mL (≈ 0.0663 µM).
The matching figures for `Cc1ccc(Nc2nc(Nc3ccc(C)cc3)nc(N3CCN(CCNc4ccnc5cc(Cl)ccc45)CC3)n2)cc1`: 155 and 0.0383 µg/mL (≈ 0.0659 µM).
The matching figures for `CCN1CCN(c2nc(Nc3ccc(C)cc3)nc(N3CCN(CCNc4ccnc5cc(Cl)ccc45)CC3)n2)CC1`: 41 and 0.019 µg/mL (≈ 0.0324 µM).
In the case of `O=CN1CCN(c2nc(N3CCOCC3)nc(N3CCN(CCNc4ccnc5cc(Cl)ccc45)CC3)n2)CC1`, the selectivity ratio in series [1] came to 4110. The molecule further showed an IC50 with Plasmodium falciparum of 0.0105 µg/mL (≈ 0.0185 µM).
The matching figures for `Cc1ccccc1Nc1nc(Nc2ccccc2C)nc(N2CCN(CCNc3ccnc4cc(Cl)ccc34)CC2)n1`: 75.3 and 0.186 µg/mL (≈ 0.32 µM).
In the case of `Clc1ccc2c(NCCN3CCN(c4nc(Nc5ccccc5)nc(NC5CCCCC5)n4)CC3)ccnc2c1`, the Activity is given as 78.73% in the series with Plasmodium yoelii [2] and 86.43% with Plasmodium yoelii [3]. Also, the selectivity ratio in series [1] is 154. Besides, in the series on Plasmodium falciparum, the IC50 is 0.0162 µg/mL (≈ 0.0291 µM).
The matching figures for `Fc1ccc(Nc2nc(NC3CCCCC3)nc(N3CCN(CCNc4ccnc5cc(Cl)ccc45)CC3)n2)cc1`: 71.75%, 74.81%, 262 and 0.00783 µg/mL (≈ 0.0136 µM).
Regarding `CCN(CC)CCCC(C)Nc1ccnc2cc(Cl)ccc12` (stereo unspecified) [CHLOROQUINE], the values for the Activity in the series on Plasmodium yoelii [2] and in the series with Plasmodium yoelii [3] were 94.26% and 99.9%, respectively.

As usually defined, the IC50 is the point on the concentration scale where inhibition reaches its midpoint.
